Source: PubChem BioAssay (several laboratories)
Many of the other results were omitted from the sample, so hits are more common in it than they were.
T cruzi repl – T. cruzi replication inhibition. T. cruzi beta-gal in NIH3T3, luminescence, 90 h. inhibition, % (test concentration not listed). hit rate 1.4% among 300,000;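 active means mean inhibition across valid replicates above about 55%, limit read from the data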;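 further: signal also drops with host cell toxicity which is not excluded here; 0% = plate median of DMSO wells and 100% = zero luminescence signal; higher percent means less beta-gal luminescence so fewer parasites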
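System – NIH/3T3 host cells with β-galactosidase reporter T. cruzi · Doses – single 50 nL compound addition per well in DMSO · Reagent – 5000 T. cruzi trypomastigotes/well · Medium – Low-serum DMEM with 2% FBS · Timing – ≥90 h infection period, 3 h prior cell attachment · Evaluation – parasite load inhibition, % · Technique – GalScreen luminescence, 60 min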
HSF1 inhib – HSF1 inhibition | hit rate 0.77% among 300,000 | activity change, negative = inhibition, % at 7.5 µM (by protocol) | NIH3T3-HGL HSE-luciferase, MG132-induced, luminescence 8 h; active compounds read low | AID 2098;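 active means more than half of replicate wells show activity change below -50%, luminescence cut by over half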;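 further: luciferase reports HSF-1 transcriptional activity via heat shock element; 0% = median of DMSO wells and -100% = zero luminescence signal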
HSF-1 act – increases HSF-1 driven luciferase reporter signal; activation, % at 9 µM; hit rate 1.7% among 300,000; NIH3T3-HGL HSF-1 luciferase reporter, MG132, 8 h; 100% = twice DMSO control signal;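 active means mean replicate activation of at least 50% with a set share of replicates each reaching 50%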;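 further: 0% = median of the neutral control wells and 100% = twice that signal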
Lmaj promast – reduces viability of Leishmania major promastigotes; inhibition, % at 10 µM; AID 1063; hit rate 9% among 200,000; resazurin fluorescence viability; in the data active means inhibition above about 50%;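 further: promastigotes grown with compound for 44 hours at 28 °C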
Hsp70 act – transcriptional activators of Hsp70. HeLa Hsp70 promoter luciferase reporter, luminescence; scaled: vehicle 0, proteasome-inhibitor control 100%. activation, % at 10 µM. hit rate 0.04% among 200,000;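 active means activation above the mean across all tested compounds plus 3 SD, cutoff set per campaign, cut at about 5.5% in these data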;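 further: 100% = MG132 at 30 µM as the positive control and 0% = DMSO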
* hit, by the source's call; ? = inconclusive; nt = no result shown.

SMILES | T cruzi repl | HSF1 inhib | HSF-1 act | Lmaj promast | Hsp70 act
O=C(NNc1c(Cl)cc(Cl)cc1Cl)c1cccc([N+](=O)[O-])c1 | 13.1 | -30.0 | -43.0 | 79.2* | -0.2
Cc1ccc(NC(=O)c2ccc(C)cc2)cc1 | -15.6 | 18.1 | 50.0 | nt | nt
Cn1cnc2c1c(=O)n(Cc1ccc(Cl)cc1Cl)c(=O)n2C | -1.8 | 3.9 | 14.0 | nt | nt
CCCCCCCCc1nnc(NC(=O)c2ccco2)s1 | 19.6 | 0.8 | 1.6 | -3.5 | 0.4
COc1cc2[nH]c3c(=O)n(N)c(=O)[nH]c3c2cc1OC | -8.2 | 0.2 | 6.9 | nt | nt
Cc1ccc(/C(N)=N/OC(=O)N2CCOCC2)cc1 | 55.1* | 0.8 | 19.8 | 22.7 | -0.1
CSc1nc(Cc2ccccc2)cc(=O)[nH]1 | -5.0 | -64.8* | -73.0 | -3.3 | 0.2
O=C1c2cccnc2C(=O)N1Cc1ccc(S(=O)(=O)N2CCOc3ccc(Cl)cc32)cc1 | -9.3 | -2.2 | -2.3 | nt | nt
COc1cc(/C=N/n2nnnc2N)ccc1OCc1c(C)no[n+]1[O-] | -5.7 | 1.2 | 13.0 | 54.2* | -0.2
O=C(CSc1ccc2c(c1)OCCO2)Nc1cccnc1 | -2.8 | 2.4 | -2.4 | 3.4 | -0.2
CN(C(=O)/C=C/c1ccccc1)C1CCCCC1 | -2.8 | 31.7 | ? | nt | nt
Cc1nc(-c2ccc(NC(=O)C3CCCCC3)cc2)cs1 | 10.4 | 21.5 | 56.8* | -1.5 | 0.1
O=S(=O)(Nc1cc(Sc2cccc3cccnc23)c(O)c2ccccc12)c1ccccc1 | 50.1 | 204.0 | 203.6* | 100.3* | -0.1
Cc1ccc(-c2csc(NC(=O)c3cccc(S(=O)(=O)N4CCN(C)CC4)c3)n2)cc1 | 18.8 | 3.3 | 5.4 | 6.5 | 0.0
CC(=O)c1sc(N/N=C\c2ccccc2O)nc1C | 12.1 | 25.7 | 56.4* | 4.7 | 0.6
COc1ccc(N2CCN(C(c3cccc(OC)c3OC)c3nnnn3C3CCCC3)CC2)cc1 (configuration not stated) | 34.2 | -3.8 | 11.9 | 71.5* | -0.1
Cn1cccc1C(=O)NC(=O)COC(=O)CNC(=O)CNC(=O)c1ccc(Cl)cc1Cl | 0.1 | -8.6 | -0.4 | 4.6 | -0.1
CCOC(=O)C1=C(CSc2nc3ccccc3s2)NC(=O)NC1c1ccc(OC)cc1 (configuration not stated) | 23.9 | 37.7 | 47.2 | 61.9* | -0.6
COCCCNCCCCOc1ccc(Br)cc1C | 45.0 | 4.9 | -8.6 | 98.9* | 0.1
CCn1ccnc1CN(C)Cc1c(C(=O)N2CCCCCCC2)nc2ccc(Cl)cn12 | 11.9 | 3.0 | -12.4 | nt | nt
C/C(N)=C(/C#N)C(=O)CSc1nnc(-c2ccc3c(c2)OCO3)o1 | 0.2 | 49.7 | 75.8* | -1.4 | 0.2
CC12CN3CC(C)(CN(C1)C3c1ccc([N+](=O)[O-])o1)C2=O (configuration not stated) | 79.7* | nt | nt | -2.7 | 0.1
Cc1ccnc(N2C3CCC2CC(O)(c2ccccc2)C3)n1 (configuration not stated) | -8.7 | -4.3 | 10.6 | 3.2 | 1.7
CN(CC(=O)Nc1ccc(F)cc1[N+](=O)[O-])Cc1ccccc1 | -7.6 | -0.1 | 16.7 | 6.9 | -0.4
CC1CC(C)CN(c2ncnc3c2cnn3-c2ccc(Cl)cc2)C1 (configuration not stated) | 21.3 | -52.0* | -54.3 | -3.9 | -0.1
SMILES | T cruzi repl | HSF1 inhib | HSF-1 act | Lmaj promast | Hsp70 act
Cc1ccc(C(C)C)c(OCC(O)CN2CCOCC2)c1 (configuration not stated) | 4.2 | 1.3 | 3.6 | 87.6* | 0.1
N#Cc1ccc(C(=O)OCC(=O)Nc2ccc(S(N)(=O)=O)cc2)cc1 | 24.1 | -1.7 | -7.6 | nt | nt
Cc1ccnc2c(N3C(=O)C4C5c6ccccc6C(c6ccccc65)C4C3=O)cccc12 (configuration not stated) | 8.6 | -3.0 | -5.8 | 58.2* | -0.3
COc1ccc(N(C(=O)c2ccccc2OC(C)=O)C(C)C2CC2)cc1 (configuration not stated) | -4.3 | -4.0 | 28.5 | 99.8* | -0.3
CCOC(=O)CSc1nc2ccc(Nc3nc(N4CCOCC4)nc(N4CCOCC4)n3)cc2s1 | 12.2 | -0.5 | -12.7 | 19.9 | -0.3
COC(=O)c1cnn(-c2ccc(Cl)cc2)c1/C=N/NC(N)=S | -41.0 | -2.7 | -4.9 | nt | nt
